Published values from different studies.
Protocols differ between the studies behind these lines.
Target: Mu-type opioid receptor (Oprm1, Rattus norvegicus, UniProt P33535)

| SMILES | observed | method | setting | Ki |
| --- | --- | --- | --- | --- |
| Cc1cc(O)cc(C)c1C[C@H](C)C(=O)N[C@@H]1C/C=C/CC[C@@H](C(N)=O)NC(=O)[C@H](Cc2ccccc2)NC(=O)[C@H](Cc2ccccc2)NC1=O | ligand displacement | radioligand | cell membranes | 323 nM |
| Cc1cc(C)c(C[C@H](NC(=O)[C@@H](CCCNC(=N)N)NC(=O)[C@@H](N)Cc2c(C)cc(O)cc2C)C(=O)N[C@@H](CCCCN)C(N)=O)c(C)c1 | ligand displacement | radioligand | cell membranes | 0.158 nM |
| Cc1cc(O)cc(C)c1C[C@H](N)C(=O)N[C@H](C)C(=O)NCC(=O)N[C@@H](Cc1ccc(Cl)cc1)C(=O)N(C)CCC[C@@]1(c2ccc(F)cc2)OCc2cc(C#N)ccc21 | cell-free assay | – | – | 12 nM |
| C[C@@H](NC(=O)[C@@H](N)Cc1ccc(O)cc1)C(=O)NCC(=O)N[C@H](CC(=O)NNC(=O)C[C@H](Cc1ccccc1)NC(=O)CNC(=O)[C@@H](C)NC(=O)[C@@H](N)Cc1ccc(O)cc1)Cc1ccccc1 | ligand displacement | radioligand | – | 1.1 nM |
| Cc1cccc(C)c1C[C@H](NC(=O)[C@@H](CCCNC(=N)N)NC(=O)[C@@H](N)Cc1c(C)cc(O)cc1C)C(=O)N[C@@H](CCCCN)C(N)=O | ligand displacement | radioligand | cell membranes | 0.00935 nM |
| N=C(N)NCCC[C@@H]1NC(=O)[C@H](Cc2ccc(O)cc2)NC(=O)[C@@H](CCCCN)NC(=O)[C@@H](Cc2ccccc2)NC1=O | ligand displacement | radioligand | cell membranes | 171 nM |
| Cc1ccccc1Cc1ccc2c(c1)CN(C(=O)[C@@H](N)Cc1c(C)cc(O)cc1C)CC2 | ligand displacement | radioligand | cell membranes | 2.5 nM |
| Oc1cccc([C@@]23CCC[C@@H]([C@@H]2O)N(CC=Cc2ccccc2)CC3)c1 | ligand displacement | radioligand | – | 25 nM |
| Cc1cc(O)cc(C)c1C[C@H](N)C(=O)N1CCc2ccc(Cc3ccc([N+](=O)[O-])cc3)cc2C1 | ligand displacement | radioligand | cell membranes | 2.6 nM |
| Cc1cc(O)cc(C)c1C[C@H](N)C(=O)N[C@H](CCCNC(=N)N)C(=O)N[C@@H](Cc1c(C)cccc1C(C)C)C(=O)N[C@@H](CCCCN)C(N)=O | ligand displacement | radioligand | cell membranes | 0.155 nM |
| C[C@@H](NC(=O)[C@@H](N)Cc1ccc(O)cc1)C(=O)NCC(=O)N[C@@H](Cc1ccccc1)C(=O)N(C)CCC[C@@]1(c2ccc(F)cc2)OCc2cc(C#N)ccc21 | cell-free assay | – | – | 88 nM |
| Cc1cccc(Cc2ccc3c(c2)CN(C(=O)[C@@H](N)Cc2c(C)cc(O)cc2C)CC3)c1 | ligand displacement | radioligand | cell membranes | 3.1 nM |
| CCCC[C@@H](NC(=O)[C@@H](N)Cc1ccc(O)cc1)C(=O)NCC(=O)N[C@@H](Cc1ccc(F)cc1)C(=O)N(C)CCC[C@@]1(c2ccc(F)cc2)OCc2cc(C#N)ccc21 | cell-free assay | – | – | 16 nM |
| Cc1cc(O)cc(C)c1C[C@H](N)C(=O)N1CCc2ccc(Cc3ccc(N)cc3)cc2C1 | ligand displacement | radioligand | cell membranes | 47 nM |
